# Activity calls are given as the source filed them. The calls are words filed in the database; no cut-off is given here.
# Key:
# [1] = system: Botrytis cinerea; test: Antifungal activity against highly fenhexamid-resistant Botrytis cinerea MK5-14 assessed as inhibition of germ tube elongation after 24 hrs; type: functional, organism-based; settings: MK5-14, 24 h
# [2] = system: Botrytis cinerea; test: Antifungal activity against moderately to slightly fenhexamid-resistant Botrytis cinerea 05-ABA assessed as inhibition of germ tube elongation after 24 hrs; type: functional, organism-based
# [3] = system: Botrytis cinerea; test: Antifungal activity against moderately to slightly fenhexamid-resistant Botrytis cinerea 57 assessed as inhibition of germ tube elongation after 24 hrs; type: functional, organism-based; settings: Botrytis cinerea, 57, 24 h
# [4] = system: Botrytis cinerea; test: Antifungal activity against moderately to slightly fenhexamid-resistant Botrytis cinerea 221 assessed as inhibition of germ tube elongation after 24 hrs; type: functional, organism-based; settings: Botrytis cinerea, 221, 24 h
# [5] = system: Botrytis cinerea; test: Antifungal activity against fenhexamid-senistive Botrytis cinerea B05.10 assessed as inhibition of mycelium growth measured over 5 days; type: functional, organism-based; settings: B05.10, 120 h
# [6] = system: Botrytis cinerea; test: Antifungal activity against highly fenhexamid-resistant Botrytis cinerea 05-221 assessed as inhibition of mycelium growth measured over 5 days; type: functional, organism-based; settings: 05-221, 120 h
# [7] = system: Botrytis cinerea; test: Antifungal activity against highly fenhexamid-resistant Botrytis cinerea 05-AVB assessed as inhibition of mycelium growth measured over 5 days; type: functional, organism-based; settings: 120 h
# [8] = system: Botrytis cinerea; test: Antifungal activity against highly fenhexamid-resistant Botrytis cinerea 179 assessed as inhibition of mycelium growth measured over 5 days; type: functional, organism-based; settings: Botrytis cinerea, 179, 120 h
# [9] = system: Botrytis cinerea; test: Antifungal activity against highly fenhexamid-resistant Botrytis cinerea 214 assessed as inhibition of mycelium growth measured over 5 days; type: functional, organism-based; settings: Botrytis cinerea, 214, 120 h
# [10] = system: Botrytis cinerea; test: Antifungal activity against highly fenhexamid-resistant Botrytis cinerea 223a assessed as inhibition of mycelium growth measured over 5 days; type: functional, organism-based; settings: 120 h
# [11] = system: Botrytis cinerea; test: Antifungal activity against highly fenhexamid-resistant Botrytis cinerea 223b assessed as inhibition of mycelium growth measured over 5 days; type: functional, organism-based; settings: 120 h
# [12] = system: Botrytis cinerea; test: Antifungal activity against highly fenhexamid-resistant Botrytis cinerea 312 assessed as inhibition of mycelium growth measured over 5 days; type: functional, organism-based; settings: Botrytis cinerea, 312, 120 h
# [13] = system: Botrytis cinerea; test: Antifungal activity against highly fenhexamid-resistant Botrytis cinerea 440a assessed as inhibition of mycelium growth measured over 5 days; type: functional, organism-based; settings: 120 h
# [14] = system: Botrytis cinerea; test: Antifungal activity against highly fenhexamid-resistant Botrytis cinerea 440b assessed as inhibition of mycelium growth measured over 5 days; type: functional, organism-based; settings: 120 h
# [15] = system: Botrytis cinerea; test: Antifungal activity against highly fenhexamid-resistant Botrytis cinerea 506a assessed as inhibition of mycelium growth measured over 5 days; type: functional, organism-based; settings: 120 h
# [16] = system: Botrytis cinerea; test: Antifungal activity against highly fenhexamid-resistant Botrytis cinerea 520a assessed as inhibition of mycelium growth measured over 5 days; type: functional, organism-based; settings: 120 h
# [17] = system: Botrytis cinerea; test: Antifungal activity against highly fenhexamid-resistant Botrytis cinerea 533 assessed as inhibition of mycelium growth measured over 5 days; type: functional, organism-based; settings: Botrytis cinerea, 533, 120 h
# [18] = system: Botrytis cinerea; test: Antifungal activity against moderately to slightly fenhexamid-resistant Botrytis cinerea 286 assessed as inhibition of mycelium growth measured over 5 days; type: functional, organism-based; settings: Botrytis cinerea, 286, 120 h
# [19] = system: Botrytis cinerea; test: Antifungal activity against moderately to slightly fenhexamid-resistant Botrytis cinerea 452 assessed as inhibition of mycelium growth measured over 5 days; type: functional, organism-based; settings: Botrytis cinerea, 452, 120 h
# [20] = system: Botrytis cinerea; test: Antifungal activity against moderately to slightly fenhexamid-resistant Botrytis cinerea 453a assessed as inhibition of mycelium growth measured over 5 days; type: functional, organism-based; settings: 120 h
# [21] = system: Botrytis cinerea; test: Antifungal activity against moderately to slightly fenhexamid-resistant Botrytis cinerea 453b assessed as inhibition of mycelium growth measured over 5 days; type: functional, organism-based; settings: 120 h
# [22] = system: Botrytis cinerea; test: Antifungal activity against moderately to slightly fenhexamid-resistant Botrytis cinerea 454 assessed as inhibition of mycelium growth measured over 5 days; type: functional, organism-based; settings: Botrytis cinerea, 454, 120 h
# [23] = system: Botrytis cinerea; test: Antifungal activity against Botrytis cinerea B05.10 harboring TELerg F412I mutant assessed as appearance of mycelium growth up to 20 ug/ml; type: functional
# Method in brief: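 B05.10 transformants carrying the erg27 allele on the pFTELerg plasmid were grown on rich medium with hygromycin B until conidiation. Spores were spread on YSS (synthetic complete) medium with 50 µg ml–1 hygromycin B and fenhexamid at 1 to 20 µg ml–1. After 7 days at 21°C, spores developing mycelium were scored under the microscope.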
# [24] = system: Botrytis cinerea; test: Antifungal activity against HydR3 deficient Botrytis cinerea 453 harboring TELerg N369D mutant at 1 ug/ml relative to wild-type; type: functional, organism-based
# Method in brief: (§1)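 In the dominance test, the recipient strains 453b and 286 were transformed with different erg27 alleles. Spores of the transformants were grown on YSS medium containing fenhexamid at different concentrations and 50 µg ml–1 hygromycin B. Parental strains were grown without hygromycin. Growth was scored after 7 days at 21°C.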
# [25] = system: Botrytis cinerea; test: Antifungal activity against HydR3 deficient Botrytis cinerea 453 harboring TELerg N369D mutant at 2 ug/ml relative to wild-type; type: functional, organism-based; method in brief: as §1
# [26] = system: Botrytis cinerea; test: Antifungal activity against HydR3 deficient Botrytis cinerea 453 harboring TELerg N369D mutant at 5 ug/ml relative to wild-type; type: functional, organism-based; method in brief: as §1
# [27] = system: Botrytis cinerea; test: Antifungal activity against Botrytis cinerea 286 harboring TELerg S336C mutant at 5 ug/ml relative to wild-type; type: functional, organism-based; method in brief: as §1
# [28] = system: Botrytis cinerea; test: Antifungal activity against fenhexamid-senistive Botrytis cinerea SAS56 assessed as inhibition of germ tube elongation after 24 hrs; type: functional, organism-based; settings: SAS56, 24 h
# [29] = system: Botrytis cinerea; test: Antifungal activity against fenhexamid-senistive Botrytis cinerea SAS405 assessed as inhibition of germ tube elongation after 24 hrs; type: functional, organism-based; settings: SAS405, 24 h
# [30] = system: Botrytis cinerea; test: Antifungal activity against fenhexamid-senistive Botrytis cinerea B05.10 assessed as inhibition of germ tube elongation after 24 hrs; type: functional, organism-based; settings: B05.10, 24 h
# [31] = system: Botrytis cinerea; test: Antifungal activity against highly fenhexamid-resistant Botrytis cinerea 05-190 assessed as inhibition of germ tube elongation after 24 hrs; type: functional, organism-based; settings: 05-190, 24 h
# [32] = system: Botrytis cinerea; test: Antifungal activity against highly fenhexamid-resistant Botrytis cinerea 179 assessed as inhibition of germ tube elongation after 24 hrs; type: functional, organism-based; settings: Botrytis cinerea, 179, 24 h
# [33] = system: Botrytis cinerea; test: Antifungal activity against highly fenhexamid-resistant Botrytis cinerea 223a assessed as inhibition of germ tube elongation after 24 hrs; type: functional, organism-based
# [34] = system: Botrytis cinerea; test: Antifungal activity against highly fenhexamid-resistant Botrytis cinerea 223b assessed as inhibition of germ tube elongation after 24 hrs; type: functional, organism-based
# [35] = system: Botrytis cinerea; test: Antifungal activity against highly fenhexamid-resistant Botrytis cinerea 379a assessed as inhibition of germ tube elongation after 24 hrs; type: functional, organism-based
# [36] = system: Botrytis cinerea; test: Antifungal activity against highly fenhexamid-resistant Botrytis cinerea 379b assessed as inhibition of germ tube elongation after 24 hrs; type: functional, organism-based
# [37] = system: Botrytis cinerea; test: Antifungal activity against highly fenhexamid-resistant Botrytis cinerea 440a assessed as inhibition of germ tube elongation after 24 hrs; type: functional, organism-based
# [38] = system: Botrytis cinerea; test: Antifungal activity against highly fenhexamid-resistant Botrytis cinerea 440b assessed as inhibition of germ tube elongation after 24 hrs; type: functional, organism-based
# [39] = system: Botrytis cinerea; test: Antifungal activity against highly fenhexamid-resistant Botrytis cinerea 520b assessed as inhibition of germ tube elongation after 24 hrs; type: functional, organism-based
# [40] = system: Botrytis cinerea; test: Antifungal activity against highly fenhexamid-resistant Botrytis cinerea MK3-1 assessed as inhibition of germ tube elongation after 24 hrs; type: functional, organism-based; settings: MK3-1, 24 h
# [41] = system: Botrytis cinerea; test: Antifungal activity against highly fenhexamid-resistant Botrytis cinerea MK3-31 assessed as inhibition of germ tube elongation after 24 hrs; type: functional, organism-based; settings: MK3-31, 24 h
# [42] = system: Botrytis cinerea; test: Antifungal activity against highly fenhexamid-resistant Botrytis cinerea MK3-36 assessed as inhibition of germ tube elongation after 24 hrs; type: functional, organism-based; settings: MK3-36, 24 h
smiles,measurement,setting,value
CC1(C(=O)Nc2ccc(O)c(Cl)c2Cl)CCCCC1 [FENHEXAMID],EC50,[1],> 5 µg/mL
same,EC50,[2],0.8 µg/mL
same,EC50,[3],2 µg/mL
same,EC50,[4],0.5 µg/mL
same,EC50,[5],< 0.03 µg/mL
same,EC50,[6],7 µg/mL
same,EC50,[7],5 µg/mL
same,EC50,[8],> 10 µg/mL
same,EC50,[9],> 10 µg/mL
same,EC50,[10],> 10 µg/mL
same,EC50,[11],> 10 µg/mL
same,EC50,[12],> 10 µg/mL
same,EC50,[13],> 10 µg/mL
same,EC50,[14],> 10 µg/mL
same,EC50,[15],> 10 µg/mL
same,EC50,[16],3 µg/mL
same,EC50,[17],10 µg/mL
same,EC50,[18],1.5 µg/mL
same,EC50,[19],1.5 µg/mL
same,EC50,[20],2 µg/mL
same,EC50,[21],1.5 µg/mL
same,EC50,[22],< 0.3 µg/mL
same,Activity,[23],10%
same,Activity,[24],inactive
same,Activity,[25],inactive
same,Activity,[26],inactive
same,Activity,[27],inactive
same,EC50,[28],< 0.1 µg/mL
same,EC50,[29],< 0.1 µg/mL
same,EC50,[30],< 0.1 µg/mL
same,EC50,[31],> 10 µg/mL
same,EC50,[32],> 10 µg/mL
same,EC50,[33],> 10 µg/mL
same,EC50,[34],> 10 µg/mL
same,EC50,[35],> 10 µg/mL
same,EC50,[36],> 10 µg/mL
same,EC50,[37],> 10 µg/mL
same,EC50,[38],> 10 µg/mL
same,EC50,[39],8 µg/mL
same,EC50,[40],> 5 µg/mL
same,EC50,[41],> 5 µg/mL
same,EC50,[42],> 5 µg/mL
